From ChEMBL document CHEMBL1177709, “Molecular switch controlling the binding of anionic bile acid conjugates to human apical sodium-dependent bile acid transporter” (J Med Chem, 2010) come the findings set out here.

This test addresses T1, Ileal sodium/bile acid cotransporter (Homo sapiens, UniProt Q12908).
T1 sequence (Q12908 whole entry): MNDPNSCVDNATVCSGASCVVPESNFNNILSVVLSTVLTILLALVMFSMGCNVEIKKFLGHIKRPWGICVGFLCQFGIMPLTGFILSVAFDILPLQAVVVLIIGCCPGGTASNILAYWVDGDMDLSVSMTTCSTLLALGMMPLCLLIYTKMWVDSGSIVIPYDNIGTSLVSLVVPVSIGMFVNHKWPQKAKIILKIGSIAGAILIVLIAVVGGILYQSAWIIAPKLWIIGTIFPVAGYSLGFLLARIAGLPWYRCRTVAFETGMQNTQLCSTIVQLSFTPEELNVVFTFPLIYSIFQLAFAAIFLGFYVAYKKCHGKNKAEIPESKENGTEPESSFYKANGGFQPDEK
As to the kind of experiment: Inhibition of human ASBT expressed in MDCK cells assessed as inhibition of [3H]taurocholic acid uptake after 10 mins by liquid scintillation counting. Format: cell-based. The procedure, abridged:
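Stably transfected hASBT-MDCK cells grown in DMEM with 10% FBS, penicillin/streptomycin and 1 mg/mL geneticin, seeded at 1.5 million/well, induced with 10mM sodium butyrate for 12-17 h before study on day 4. Cells washed with chilled sodium-free buffer, lysed in NaOH, neutralized, counted.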
In general, Ki refers to the equilibrium dissociation constant of an inhibitor or competing ligand from its target. Take `C[C@H](CCC(=O)N[C@@H](CCC(=O)Nc1ccc(Cl)cc1)C(=O)O)[C@H]1CC[C@H]2[C@@H]3[C@H](O)C[C@H]4C[C@H](O)CC[C@]4(C)[C@H]3CC[C@]12C`: the inhibition constant (Ki) came to 1.91 µM. For `C[C@H](CCC(=O)N[C@@H](CCC(=O)Nc1ccc(C(F)(F)F)cc1)C(=O)O)[C@H]1CC[C@H]2[C@@H]3[C@H](O)C[C@H]4C[C@H](O)CC[C@]4(C)[C@H]3CC[C@]12C` the value was 2.02 µM.

Turning to `C[C@H](CCC(=O)N[C@@H](CCC(=O)Nc1ccccc1F)C(=O)O)[C@H]1CC[C@H]2[C@@H]3[C@H](O)C[C@H]4C[C@H](O)CC[C@]4(C)[C@H]3CC[C@]12C`, the Ki was determined as 2.31 µM. Then `C[C@H](CCC(=O)N[C@@H](CCC(=O)Nc1cccc(F)c1)C(=O)O)[C@H]1CC[C@H]2[C@@H]3[C@H](O)C[C@H]4C[C@H](O)CC[C@]4(C)[C@H]3CC[C@]12C`, with 1.25 µM. For `C[C@H](CCC(=O)N[C@@H](CCC(=O)Nc1ccc(F)cc1)C(=O)O)[C@H]1CC[C@H]2[C@@H]3[C@H](O)C[C@H]4C[C@H](O)CC[C@]4(C)[C@H]3CC[C@]12C` the value was 3.02 µM. For `Cc1ccccc1NC(=O)CC[C@H](NC(=O)CC[C@@H](C)[C@H]1CC[C@H]2[C@@H]3[C@H](O)C[C@H]4C[C@H](O)CC[C@]4(C)[C@H]3CC[C@]12C)C(=O)O` the value was 2.63 µM. `Cc1cccc(NC(=O)CC[C@H](NC(=O)CC[C@@H](C)[C@H]2CC[C@H]3[C@@H]4[C@H](O)C[C@H]5C[C@H](O)CC[C@]5(C)[C@H]4CC[C@]23C)C(=O)O)c1`: the Ki was found to be 0.889 µM. As for `Cc1ccc(NC(=O)CC[C@H](NC(=O)CC[C@@H](C)[C@H]2CC[C@H]3[C@@H]4[C@H](O)C[C@H]5C[C@H](O)CC[C@]5(C)[C@H]4CC[C@]23C)C(=O)O)cc1`, the Ki stood at 3.2 µM. For `COc1ccccc1NC(=O)CC[C@H](NC(=O)CC[C@@H](C)[C@H]1CC[C@H]2[C@@H]3[C@H](O)C[C@H]4C[C@H](O)CC[C@]4(C)[C@H]3CC[C@]12C)C(=O)O` the value was 3.89 µM; for `COc1cccc(NC(=O)CC[C@H](NC(=O)CC[C@@H](C)[C@H]2CC[C@H]3[C@@H]4[C@H](O)C[C@H]5C[C@H](O)CC[C@]5(C)[C@H]4CC[C@]23C)C(=O)O)c1`, 4.22 µM. Then `COc1ccc(NC(=O)CC[C@H](NC(=O)CC[C@@H](C)[C@H]2CC[C@H]3[C@@H]4[C@H](O)C[C@H]5C[C@H](O)CC[C@]5(C)[C@H]4CC[C@]23C)C(=O)O)cc1`, with 6.09 µM; and `C[C@H](CCC(=O)N[C@@H](CCC(=O)Nc1ccccc1C(C)(C)C)C(=O)O)[C@H]1CC[C@H]2[C@@H]3[C@H](O)C[C@H]4C[C@H](O)CC[C@]4(C)[C@H]3CC[C@]12C`, with 3.93 µM; and `C[C@H](CCC(=O)N[C@@H](CCC(=O)Nc1cccc(C(C)(C)C)c1)C(=O)O)[C@H]1CC[C@H]2[C@@H]3[C@H](O)C[C@H]4C[C@H](O)CC[C@]4(C)[C@H]3CC[C@]12C`, with 0.587 µM.

With `C[C@H](CCC(=O)N[C@@H](CCC(=O)Nc1ccc(C(C)(C)C)cc1)C(=O)O)[C@H]1CC[C@H]2[C@@H]3[C@H](O)C[C@H]4C[C@H](O)CC[C@]4(C)[C@H]3CC[C@]12C`, the Ki came out at 0.275 µM. For `COC(=O)c1ccccc1NC(=O)CC[C@H](NC(=O)CC[C@@H](C)[C@H]1CC[C@H]2[C@@H]3[C@H](O)C[C@H]4C[C@H](O)CC[C@]4(C)[C@H]3CC[C@]12C)C(=O)O` the value was 2.3 µM; for `COC(=O)c1cccc(NC(=O)CC[C@H](NC(=O)CC[C@@H](C)[C@H]2CC[C@H]3[C@@H]4[C@H](O)C[C@H]5C[C@H](O)CC[C@]5(C)[C@H]4CC[C@]23C)C(=O)O)c1`, 7.65 µM.

`COC(=O)c1ccc(NC(=O)CC[C@H](NC(=O)CC[C@@H](C)[C@H]2CC[C@H]3[C@@H]4[C@H](O)C[C@H]5C[C@H](O)CC[C@]5(C)[C@H]4CC[C@]23C)C(=O)O)cc1`: the Ki was 4.03 µM. For `C[C@H](CCC(=O)N[C@@H](CCC(=O)Nc1ccccc1N)C(=O)O)[C@H]1CC[C@H]2[C@@H]3[C@H](O)C[C@H]4C[C@H](O)CC[C@]4(C)[C@H]3CC[C@]12C` the value was 2.64 µM; for `C[C@H](CCC(=O)N[C@@H](CCC(=O)Nc1cccc(N)c1)C(=O)O)[C@H]1CC[C@H]2[C@@H]3[C@H](O)C[C@H]4C[C@H](O)CC[C@]4(C)[C@H]3CC[C@]12C`, 16.3 µM; for `C[C@H](CCC(=O)N[C@@H](CCC(=O)Nc1ccc(N)cc1)C(=O)O)[C@H]1CC[C@H]2[C@@H]3[C@H](O)C[C@H]4C[C@H](O)CC[C@]4(C)[C@H]3CC[C@]12C`, 15.9 µM. In the case of `C[C@H](CCC(=O)N[C@@H](CCC(=O)Nc1ccc(F)cc1F)C(=O)O)[C@H]1CC[C@H]2[C@@H]3[C@H](O)C[C@H]4C[C@H](O)CC[C@]4(C)[C@H]3CC[C@]12C`, the Ki was found to be 3.16 µM. Turning to `Cc1cccc(C)c1NC(=O)CC[C@H](NC(=O)CC[C@@H](C)[C@H]1CC[C@H]2[C@@H]3[C@H](O)C[C@H]4C[C@H](O)CC[C@]4(C)[C@H]3CC[C@]12C)C(=O)O`, the Ki turned out to be 8.07 µM. For `Cc1cccc(NC(=O)CC[C@H](NC(=O)CC[C@@H](C)[C@H]2CC[C@H]3[C@@H]4[C@H](O)C[C@H]5C[C@H](O)CC[C@]5(C)[C@H]4CC[C@]23C)C(=O)O)c1C` the value was 4.3 µM; for `COc1cc(NC(=O)CC[C@H](NC(=O)CC[C@@H](C)[C@H]2CC[C@H]3[C@@H]4[C@H](O)C[C@H]5C[C@H](O)CC[C@]5(C)[C@H]4CC[C@]23C)C(=O)O)cc(OC)c1`, 5.19 µM. For the compound `C[C@H](CCC(=O)N[C@@H](CCC(=O)Nc1ccccc1C(=O)O)C(=O)O)[C@H]1CC[C@H]2[C@@H]3[C@H](O)C[C@H]4C[C@H](O)CC[C@]4(C)[C@H]3CC[C@]12C`, the Ki is 40.4 µM. Then `C[C@H](CCC(=O)N[C@@H](CCC(=O)Nc1cccc(C(=O)O)c1)C(=O)O)[C@H]1CC[C@H]2[C@@H]3[C@H](O)C[C@H]4C[C@H](O)CC[C@]4(C)[C@H]3CC[C@]12C`, with 35.9 µM; and `C[C@H](CCC(=O)N[C@@H](CCC(=O)Nc1ccc(C(=O)O)cc1)C(=O)O)[C@H]1CC[C@H]2[C@@H]3[C@H](O)C[C@H]4C[C@H](O)CC[C@]4(C)[C@H]3CC[C@]12C`, with 108 µM. Regarding `C[C@H](CCC(=O)N[C@@H](CCC(=O)NCc1cccc(C(=O)O)c1)C(=O)O)[C@H]1CC[C@H]2[C@@H]3[C@H](O)C[C@H]4C[C@H](O)CC[C@]4(C)[C@H]3CC[C@]12C`, the Ki was determined as 126 µM. Then `C[C@H](CCC(=O)N[C@@H](CCC(=O)NCc1ccc(C(=O)O)cc1)C(=O)O)[C@H]1CC[C@H]2[C@@H]3[C@H](O)C[C@H]4C[C@H](O)CC[C@]4(C)[C@H]3CC[C@]12C`, with 41 µM. Regarding `CC(CCC(=O)NC(CCC(=O)Nc1ccc(NC(=O)OC(C)(C)C)cc1)C(=O)O)C1CCC2C3C(O)CC4CC(O)CCC4(C)C3CCC12C` (centres undefined), the Ki amounted to 5.26 µM. For `C[C@H](CCC(=O)N[C@@H](CCC(=O)Nc1cccc(C(=O)O)c1)C(=O)OOCc1ccccc1)[C@H]1CC[C@H]2[C@@H]3[C@H](O)C[C@H]4C[C@H](O)CC[C@]4(C)[C@H]3CC[C@]12C` the value was 2.24 µM. Then `CCOC(=O)c1ccccc1NC(=O)CCC(NC(=O)CCC(C)C1CCC2C3C(O)CC4CC(O)CCC4(C)C3CCC12C)C(=O)O` (centres undefined), with 1.15 µM. For `CCOC(=O)c1ccc(NC(=O)CCC(NC(=O)CCC(C)C2CCC3C4C(O)CC5CC(O)CCC5(C)C4CCC23C)C(=O)O)cc1` (centres undefined) the value was 5.16 µM; for `CC(CCC(=O)NC(CCC(=O)Nc1cccc(NC(=O)OC(C)(C)C)c1)C(=O)O)C1CCC2C3C(O)CC4CC(O)CCC4(C)C3CCC12C` (centres undefined), 6.53 µM.
